Calls of active or inactive are those of the source. No cut-off for these calls is given here.
Legend:
Bos taurus = species: Bos taurus; assay: Antioxidant activity in bovine heart mitochondria assessed as reduction of antimycin A-induced ROS production at 10 uM by fluorescence plate reader analysis; type: functional
Summary of the method: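 Submitochondrial particles were given NADH as substrate, and ROS production was induced with 2 μM antimycin A. Compounds were tested at 10 μM, with 1.8 μM mucidin as negative control. ROS were detected with the fluorogenic probe DCFDA.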

[1] = Antioxidant activity in human fibroblasts assessed as reduction of tert-butyl hydroperoxide-induced ROS production at 10 uM treated 24 hrs before tert-butyl hydroperoxide challenge measured after 30 mins by fluorescence plate reader analysis; type: functional, Fibroblast; parameters: scale not given: the % may be the effect or the level left
Caco-2 [2] = assay: Antiproliferative activity against human Caco-2 cells after 72 hrs by MTT assay; type: functional, cell-based; conditions: Caco-2, 72 h
Summary of the method: (§1)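 Cells were incubated 72 h with compound at 0.1-30 μM, and proliferation was measured by MTT. IC50 is the concentration giving 50% inhibition of proliferation, reported as the mean of two independent experiments.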

SH-SY5Y [3] = assay: Antiproliferative activity against human SH-SY5Y cells after 72 hrs by MTT assay; type: functional, cell-based; summary of the method: as §1
C6 [4] = assay: Antiproliferative activity against rat C6 cells after 72 hrs by MTT assay; type: functional, cell-based; conditions: C6, 72 h; summary of the method: as §1
[5] = Antiproliferative activity against mouse HT22 cells after 72 hrs by MTT assay; type: cell-based; conditions: HT-22, 72 h; summary of the method: as §1
HaCaT [6] = assay: Antiproliferative activity against human HaCaT cells after 72 hrs by MTT assay; type: cell-based; summary of the method: as §1
Caco-2 [7] = assay: Antiproliferative activity against human Caco-2 cells at 10 uM after 72 hrs by MTT assay; type: functional
Summary of the method: (§2)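 Proliferation was measured by MTT after 72 h exposure to compound (range 0.1-30 μM, with the 10 μM point reported). Results are expressed as percent of control cells, as the mean of two independent experiments.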

SH-SY5Y [8] = assay: Antiproliferative activity against human SH-SY5Y cells at 10 uM after 72 hrs by MTT assay; type: functional; summary of the method: as §2
C6 [9] = assay: Antiproliferative activity against rat C6 cells at 10 uM after 72 hrs by MTT assay; type: functional; summary of the method: as §2
[10] = Antiproliferative activity against mouse HT22 cells at 10 uM after 72 hrs by MTT assay; type: cell-based; conditions: ht-22, 72 h; summary of the method: as §2
HaCaT [11] = assay: Antiproliferative activity against human HaCaT cells at 10 uM after 72 hrs by MTT assay; type: cell-based; summary of the method: as §2
[12] = Cellular uptake in human T67 cells at 10 uM after 30 mins by fluorescence microscopic analysis; type: ADME, cell-based; conditions: t67, 0.5 h
Summary of the method: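 T67 glioma cells were pretreated with 10 μM fluorescent probe plus 1 mg/mL oligomycin. Images were taken by inverted fluorescence microscopy after 30 min of incubation, with or without 20 μM CCCP uncoupler to test dependence on mitochondrial potential.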

[13] = Cellular uptake in human T67 cells at 10 uM after 30 mins by fluorescence microscopic analysis in presence of mitochondrial uncoupler carbonyl cyanide m-chlorophenyl-hydrazone; type: ADME, cell-based; conditions: t67, 0.5 h
Summary of the method: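 T67 glioma cells were pretreated with 10 μM of the fluorescent test compound plus 1 mg/mL oligomycin, an ATP-synthase inhibitor, with 20 μM CCCP uncoupler added. Images were taken by inverted fluorescence microscopy after 30 min of incubation.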

T67 = assay: Antiproliferative activity against human T67 cells at 10 uM after 72 hrs by MTT assay; type: functional, cell-based
[14] = molecular target: T1, Heme oxygenase 1 (Bos taurus) (UniProt Q5E9F2); assay: Activation of heme oxygenase-1 in BAEC at 10 uM after 6 hrs
T1 sequence (whole entry): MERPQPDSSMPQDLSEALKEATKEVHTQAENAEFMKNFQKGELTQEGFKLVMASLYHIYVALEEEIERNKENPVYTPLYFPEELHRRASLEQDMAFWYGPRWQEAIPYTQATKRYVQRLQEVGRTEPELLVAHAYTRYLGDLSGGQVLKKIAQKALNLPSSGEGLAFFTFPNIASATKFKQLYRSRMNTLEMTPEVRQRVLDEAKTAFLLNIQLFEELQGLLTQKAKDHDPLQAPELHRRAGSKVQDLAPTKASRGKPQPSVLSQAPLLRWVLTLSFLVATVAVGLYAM
Summary of the method: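 HO-1 activity measured in bovine aortic endothelial cells exposed to 10 μM compound for 6 h. Control cells received medium alone. Activity is reported as (pmol bilirubin/mg protein)/h, averaged over three independent experiments.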

SMILES | Activity (Bos taurus) | Activity [1] | IC50 (Caco-2 [2]) | IC50 (SH-SY5Y [3]) | IC50 (C6 [4]) | IC50 [5] | IC50 (HaCaT [6]) | Activity (Caco-2 [7]) | Activity (SH-SY5Y [8]) | Activity (C6 [9]) | Activity [10] | Activity (HaCaT [11]) | Drug uptake [12] | Drug uptake [13] | Activity (T67) | Activity [14]
CCOc1cc(/C=C2\CN(C(=O)CCC(=O)NCCCNCCCN)C/C(=C\c3ccc(O)c(OCC)c3)C2=O)ccc1O | Active | 45% | 16.2 µM | 14.6 µM | 14.5 µM | 18.9 µM | 15.5 µM |  |  |  |  |  |  |  |  | 
CCOc1cc(/C=C2\CN(C(=O)CCC(=O)NCCCNCCCCNCCCN)C/C(=C\c3ccc(O)c(OCC)c3)C2=O)ccc1O | Active | 38% | 14.4 µM | 20.8 µM | 14.2 µM | 18.4 µM | 15.7 µM |  |  |  |  |  |  |  |  | 
COc1cc(/C=C2\CN(C(=O)CCC(=O)NCCCNCCCCNCCCN)C/C(=C\c3ccc(O)c(OC)c3)C2=O)ccc1O | Active | 45% | 11.9 µM | 14.2 µM | 13.9 µM | 19.8 µM | 15.6 µM | 40% | 40% | 40% | 10% | 10% |  |  |  | 
CCCCCC[C@H]1C(=O)O[C@H](C)[C@H](NC(=O)c2cccc(NC=O)c2O)C(=O)O[C@@H](C)[C@@H]1OC(=O)CC(C)C | inactive |  |  |  |  |  |  |  |  |  |  |  |  |  |  | 
COc1cc(/C=C/C(=O)CC(=O)/C=C/c2ccc(O)c(OC)c2)ccc1O [CURCUMIN] |  |  | 15 µM | 12.8 µM | 16.1 µM | 20.4 µM | 21.9 µM |  |  |  |  |  |  |  |  | 
COc1cc(/C=C2\CN(C(=O)CCC(=O)N(CCCNCCCCNCCCN)Cc3ccc(-c4nc5ccccc5s4)cc3)C/C(=C\c3ccc(O)c(OC)c3)C2=O)ccc1O |  |  |  |  |  |  |  |  |  |  |  |  | Active | Not Active |  | 
COc1cc(/C=C2\CNC/C(=C\c3ccc(O)c(OC)c3)C2=O)ccc1O | inactive |  | 0.2 µM | 2.1 µM | 3.9 µM | 3.1 µM | 3 µM |  |  |  |  |  |  |  | Active | Active
COc1cc(/C=C2\CN(C(=O)CCC(=O)NCCCNCCCN)C/C(=C\c3ccc(O)c(OC)c3)C2=O)ccc1O | Active | 40% | 16.5 µM | 17.8 µM | 19.9 µM | 24.5 µM | 17.7 µM |  |  |  |  |  |  |  |  | 
